A short description of assay [1]: Inhibition of human testis ACE delta36NJ mutant preincubated for 30 mins followed by Z-FHL substrate addition measured after 15 mins by fluorimetric method. Summed up: (§1)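 Enzyme diluted from frozen stock to 10 nM (Ndom389, line 1) or 5 nM (tACE Δ36NJ, line 2) in 100 mM potassium phosphate pH 8.3, 300 mM NaCl, 10 μM ZnSO4, 1 mg/ml albumin. Compounds (10-fold series 100 μM–1 nM, then 9-point two-fold series) preincubated with enzyme 1:1, 30 min, room temperature. 1 mM Z-FHL added, 40 °C, 15 min. OPA/NaOH derivatisation, HCl quench. Fluorescence ex 360/em 485 nm, triplicate wells. IC50 from activity curves, converted to Ki.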

Assay [2] is described as follows: Inhibition of human ACE Ndom389 mutant preincubated for 30 mins followed by Z-FHL substrate addition measured after 15 mins by fluorimetric method. Summed up: as §1
The species entered for assay [3] is Homo sapiens. Briefly: Selectivity ratio of Ki for human testis ACE delta36NJ mutant to Ki for human ACE Ndom389 mutant. The procedure, abridged:
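Ki for each domain calculated from IC50 values obtained by Z-FHL hydrolysis assay (Ndom389 10 nM, tACE Δ36NJ 5 nM; 30 min room temperature preincubation, 15 min at 40 °C, OPA fluorescence ex 360/em 485 nm, triplicate). Ratio of C-domain Ki to N-domain Ki.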

In general, Ki refers to the equilibrium dissociation constant of an inhibitor or competing ligand from its target. The low end stands for higher affinity, the high end for lower affinity.

As for `C[C@H](N[C@H](C(=O)O)[C@@H]1CCCN1C(=O)c1ccccc1)C(=O)N1CCC[C@H]1C(=O)O`, the Ki in assay [1] came out at 0.31 nM; in assay [2], 4.45 nM. The Ratio Ki in assay [3] came out at 0.07.

For the compound `C[C@H](N[C@H](C(=O)O)[C@@H]1CCCN1C(=O)[C@@H](N)CC(=O)O)C(=O)N1CCC[C@H]1C(=O)O`, the Ki in assay [1] worked out at 961 nM; in assay [2], 11.4 nM. Also, the Ratio Ki in assay [3] turned out to be 83.9.

For the compound `C[C@H](N[C@H](C(=O)O)[C@@H]1CCCN1C(=O)c1ccc(C(=O)O)cc1)C(=O)N1CCC[C@H]1C(=O)O`, the Ki was 2.29 nM in assay [1] and 16.9 nM in assay [2]. For the same compound, in assay [3], the Ratio Ki was 0.14.

On to `C[C@H](N[C@H](C(=O)O)[C@@H]1CCCN1C(=O)c1ccc(N)cc1)C(=O)N1CCC[C@H]1C(=O)O`, for which the Ki in assay [1] was found to be 0.22 nM; in assay [2] it was 3.37 nM. The Ratio Ki in assay [3] was found to be 0.07.

In the case of `C[C@H](N[C@H](C(=O)O)[C@@H]1CCCN1C(=O)CN)C(=O)N1CCC[C@H]1C(=O)O`, the Ki stood at 44.4 nM in assay [1] and 279 nM in assay [2]. In addition, the Ratio Ki in assay [3] was determined as 0.16.

Consider `C[C@H](N[C@H](C(=O)O)[C@@H]1CCCN1C(=O)[C@@H](N)CCC(=O)O)C(=O)N1CCC[C@H]1C(=O)O`, for which the Ki in assay [1] was 17.4 nM; in assay [2], 9.63 nM. Further, in assay [3], the Ratio Ki came to 1.81.

Consider `C[C@H](N[C@H](C(=O)O)[C@@H]1CCCN1C(=O)[C@@H](N)Cc1ccccc1)C(=O)N1CCC[C@H]1C(=O)O`, for which the Ki in assay [1] is 168 nM; in assay [2], 70.3 nM. Also, in assay [3], the Ratio Ki stood at 2.39.

The record behind these values is ChEMBL document CHEMBL4028915, “The Design and Development of a Potent and Selective Novel Diprolyl Derivative That Binds to the N-Domain of Angiotensin-I Converting Enzyme” (J Med Chem, 2018).
